Test results as given in ChEMBL document CHEMBL1123462, “Indolo[2,1-c][1,4]benzodiazepines: a new class of antiallergic agents” (J Med Chem, 1986).

Assays:
Format in all cases: functional
[1] = system: Rattus norvegicus; assay: Compound was tested for the inhibition of rat passive cutaneous anaphylaxis (PCA) at 10 mg/kg dose ip (1h pretreatment); details: route intraperitoneal
[2] = system: Rattus norvegicus; assay: Compound was tested for the inhibition of rat passive cutaneous anaphylaxis (PCA) at 10 mg/kg dose ip; details: route intraperitoneal
[3] = system: Rattus norvegicus; assay: Compound was tested for the inhibition of rat passive cutaneous anaphylaxis (PCA) at 0.37 mg/kg dose ip (1h pretreatment); details: route intraperitoneal
How it was run: (§1)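 Male Sprague-Dawley rats were given 0.05 mL of high-titer IgE rat anti-ovalbumin antiserum intradermally. 24 h later: iv ovalbumin plus Evans Blue in saline, with simultaneous intradermal serotonin and histamine. Drug given ip 1 h before antigen. At 30 min, skin was reflected and wheal size and colour scored against a chart. %inhibition = (1 − mean treated/mean control score)×100. Dunnett's test, p ≤ 0.05.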

[4] = system: Rattus norvegicus; assay: Compound was tested for the inhibition of rat passive cutaneous anaphylaxis (PCA) administered intraperitoneally; details: ip; how it was run: as §1
[5] = system: Rattus norvegicus; assay: Compound was tested for percent inhibition, at 3.3 mg/kg administered intraperitoneally against serotonin by Dunnett's test; details: ip, route intraperitoneal; how it was run: as §1
[6] = system: Cavia porcellus; assay: Inhibition of guinea pig ALA at a dose of 1 mg/kg after 7 hr postdosing intraperitoneally; details: ip, route intraperitoneal
How it was run: (§2)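 Guinea pigs were sensitized with egg albumin 1 mg sc plus pertussis vaccine adjuvant. Two weeks later they were anesthetized (pentobarbital 65 mg/kg ip) and cannulated. Drug was given ip or orally at 1 mg/kg. Challenge with egg albumin 0.5 mg/kg iv at 1, 7, 8 or 24 h post-dose, with bronchoconstriction measured. %inhibition given as mean ± SD.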

[7] = system: Rattus norvegicus; assay: Compound was tested for percent inhibition, at 0.37 mg/kg administered intraperitoneally against histamine; details: ip, route intraperitoneal; how it was run: as §1
[8] = system: Rattus norvegicus; assay: Compound was tested for percent inhibition, at 3.3 mg/kg administered intraperitoneally against rat passive cutaneous anaphylaxis by Dunnett's test; details: ip, route intraperitoneal; how it was run: as §1
[9] = system: Cavia porcellus; assay: Inhibition of guinea pig ALA at a dose of 1 mg/kg after 8 hr postdosing orally; details: route oral; how it was run: as §2
[10] = system: Cavia porcellus; assay: Inhibition of guinea pig ALA at a dose of 1 mg/kg after 24 hr postdosing intraperitoneally; details: ip, route intraperitoneal; how it was run: as §2
[11] = system: Cavia porcellus; assay: Inhibition of guinea pig ALA at a dose of 1 mg/kg after 24 hr postdosing orally; details: route oral; how it was run: as §2
[12] = system: Cavia porcellus; assay: Compound was tested for the inhibition of guinea pig active lung anaphylaxis (ALA) at 0.01 mg/kg iv
How it was run: (§3)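 Guinea pigs were sensitized with egg albumin 1 mg sc plus Bordetella pertussis vaccine adjuvant. Two weeks later: pentobarbital 65 mg/kg ip, then trachea, jugular vein and carotid cannulated. Drug given iv before an iv egg albumin challenge (0.5 mg/kg). Airway resistance (bronchoconstriction) and arterial pressure monitored. %inhibition given as mean ± SE; ED50 iv with 95% confidence limits.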

[13] = system: Rattus norvegicus; assay: Compound was tested for percent inhibition, at 0.37 mg/kg administered intraperitoneally against serotonin by Dunnett's test; details: ip, route intraperitoneal; how it was run: as §1
[14] = system: Rattus norvegicus; assay: Compound was tested […] for the inhibition of serotonin release in rat peritoneal cell
[15] = system: Rattus norvegicus; assay: Compound was tested for percent inhibition, at 3.3 mg/kg administered intraperitoneally against histamine by Dunnett's test; details: ip, route intraperitoneal; how it was run: as §1
[16] = system: Cavia porcellus; assay: Compound was tested for the inhibition of guinea pig active lung anaphylaxis (ALA) administered intravenously; details: iv; how it was run: as §3
[17] = system: Cavia porcellus; assay: Inhibition of guinea pig ALA at a dose of 1 mg/kg after 1 hr postdosing orally 1 h; details: route oral; how it was run: as §2
[18] = system: Cavia porcellus; assay: Inhibition of guinea pig ALA at a dose of 1 mg/kg after 1 hr postdosing intraperitoneally 1 h; details: ip, route intraperitoneal; how it was run: as §2

c1ccc2c(c1)Cn1c(cc3ccccc31)C(N1CCCCC1)=N2
inhibition in vivo at 10 mg/kg [1]: 27.4%

OC1CCN(C2=Nc3ccccc3Cn3c2cc2ccccc23)CC1
inhibition in vivo at 10 mg/kg [1]: 40.2%

O=C1Nc2ccccc2Cn2c1cc1ccccc12
inhibition in vivo at 10 mg/kg [2]: 23.2%

CCCCN1CCN(C2=Nc3ccccc3Cn3c2cc2ccccc23)CC1
inhibition in vivo at 0.37 mg/kg [3]: 39.9%
ED50 [4]: 1.32 mg/kg

CCOC(=O)N1CCN(C2=Nc3ccccc3Cn3c2cc2ccccc23)CC1
inhibition in vivo at 0.37 mg/kg [3]: 38.7%
ED50 [4]: 0.67 mg/kg

CN1CCN(C2=Nc3ccccc3Cn3c2cc2ccccc23)CC1
inhibition in vivo at 3.3 mg/kg [5]: 65.9%
inhibition in vivo at 1 mg/kg [6]: 75%
inhibition in vivo at 0.37 mg/kg [7]: 58.2%
inhibition in vivo at 3.3 mg/kg [8]: 100%
inhibition in vivo at 1 mg/kg [9]: 87%
inhibition in vivo at 1 mg/kg [10]: 26%
inhibition in vivo at 1 mg/kg [11]: 61%
inhibition in vivo at 0.01 mg/kg [12]: 41%
inhibition in vivo at 0.37 mg/kg [13]: 50.9%
IC50 [14]: 15.9 µM
inhibition in vivo at 0.37 mg/kg [3]: 93.6%
inhibition in vivo at 3.3 mg/kg [15]: 63.3%
ED50 [16]: 0.01 mg/kg
inhibition in vivo at 1 mg/kg [17]: 51%
inhibition in vivo at 1 mg/kg [18]: 74%
ED50 [4]: 0.19 mg/kg
